PubChem BioAssay
Calls of active or inactive are those of the source.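 How the source made its calls, unless noted: active means viability at or under a set limit in both replicates, limit being median viability minus 3 SD (cut at about 48% in these data, passing the limit was not always enough); inconclusive means at or under the limit in just one replicate; inactive means at or above the limit in both replicates.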

Legend:
[1] = Her2 expression decrease, cell viability multiplex – SKBR3 breast tumor cells, AlphaScreen, ATP viability, primary screen (AID 461;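 active means Her2 level under about 52% in both replicate screens, with viability over 70% of control, limit read from the data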;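 on Her2 level: lower value means less Her2 protein in the cells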;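 on viability: percent of carrier control wells set as 100% viability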); settings: SKBR3 Her2 protein level, 18-24 h, measured here: SKBR3 viability, ATP luminescence, at 10 µM
[2] = molecular target: Receptor tyrosine-protein kinase erbB-2 (Homo sapiens) (UniProt P04626); test: as above; settings: 18-24 h, at 10 µM, stronger effect = lower value
[3] = reduced viability of SK-BR-3 breast cancer cells – cell-based, 24 h, human, pilot screen (AID 572;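 active means viability at or below 10% of carrier control in both of two separate runs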;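 further: compound exposure lasted between 18 and 24 h rather than exactly 24 h; 100% = carrier-treated control wells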); settings: SK-BR-3 viability, CellTiter-Glo luminescence, at 10 µM, stronger effect = lower value
[4] = HUVEC growth inhibition – cell-based, human, primary screen (AID 575;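 active means viability at or below 30% in both replicate assays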;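 further: 100% = median of untreated cell wells with 0.1% DMSO on each plate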); settings: HUVEC proliferation, CellTiter-Glo luminescence, 72 h; at 10 µM; stronger effect = lower value
How it was run: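 System – primary HUVEC, no more than 12 passages · Medium – Low-serum (2% FBS) EBM, supplemented · Times – 72 h exposure, 37 °C, 5% CO2, 30 min RT equilibration · Measured by – luminescent ATP assay · Read-out – % viability relative to median vehicle-well signal on each plate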

[5] = H69AR cell proliferation blockers – human, duplicate replicates, primary screen (AID 580); settings: H69AR lung tumor cells viability, ATP luminescence, 72 h; at 10 µM; stronger effect = lower value;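 further: 100% = mean luminescence of untreated wells and 0% = no signal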
[6] = MRP1 drug-resistance reversers in H69AR cells – cell-based, doxorubicin co-treatment, pilot screen (AID 601;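 active means viability loss from added drug above about 55%, and viability with drug at most 40%, in both replicates, limit read from the data, passing the limit was not always enough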); settings: CellTiter-Glo, 72 h, at 10 µM; for differential viability (reversal): stronger effect = higher value
[7] = yeast transport mutant growth inhibition pilot in 384-well plates, post-Golgi transport modulator project (AID 636; in the data active means inhibition above about 31%); settings: absorbance 615 nm, about 18 h, stronger effect = higher value
[8] = growth suppression of yeast trafficking mutant, preliminary HTS, modulators of trafficking downstream of Golgi apparatus project, 1536-format plate, OD 615 nm (AID 637; in the data active means inhibition above about 30%); settings: yeast transport mutant growth, absorbance 615 nm, 18 h; stronger effect = higher value
[9] = H69AR cells + 2 uM doxorubicin, measured here: viability with 2 uM doxorubicin, stronger effect = lower value
[10] = H69AR cells, compound alone cytotoxicity

Chain of Receptor tyrosine-protein kinase erbB-2 (Homo sapiens) (P04626 whole entry, looked up): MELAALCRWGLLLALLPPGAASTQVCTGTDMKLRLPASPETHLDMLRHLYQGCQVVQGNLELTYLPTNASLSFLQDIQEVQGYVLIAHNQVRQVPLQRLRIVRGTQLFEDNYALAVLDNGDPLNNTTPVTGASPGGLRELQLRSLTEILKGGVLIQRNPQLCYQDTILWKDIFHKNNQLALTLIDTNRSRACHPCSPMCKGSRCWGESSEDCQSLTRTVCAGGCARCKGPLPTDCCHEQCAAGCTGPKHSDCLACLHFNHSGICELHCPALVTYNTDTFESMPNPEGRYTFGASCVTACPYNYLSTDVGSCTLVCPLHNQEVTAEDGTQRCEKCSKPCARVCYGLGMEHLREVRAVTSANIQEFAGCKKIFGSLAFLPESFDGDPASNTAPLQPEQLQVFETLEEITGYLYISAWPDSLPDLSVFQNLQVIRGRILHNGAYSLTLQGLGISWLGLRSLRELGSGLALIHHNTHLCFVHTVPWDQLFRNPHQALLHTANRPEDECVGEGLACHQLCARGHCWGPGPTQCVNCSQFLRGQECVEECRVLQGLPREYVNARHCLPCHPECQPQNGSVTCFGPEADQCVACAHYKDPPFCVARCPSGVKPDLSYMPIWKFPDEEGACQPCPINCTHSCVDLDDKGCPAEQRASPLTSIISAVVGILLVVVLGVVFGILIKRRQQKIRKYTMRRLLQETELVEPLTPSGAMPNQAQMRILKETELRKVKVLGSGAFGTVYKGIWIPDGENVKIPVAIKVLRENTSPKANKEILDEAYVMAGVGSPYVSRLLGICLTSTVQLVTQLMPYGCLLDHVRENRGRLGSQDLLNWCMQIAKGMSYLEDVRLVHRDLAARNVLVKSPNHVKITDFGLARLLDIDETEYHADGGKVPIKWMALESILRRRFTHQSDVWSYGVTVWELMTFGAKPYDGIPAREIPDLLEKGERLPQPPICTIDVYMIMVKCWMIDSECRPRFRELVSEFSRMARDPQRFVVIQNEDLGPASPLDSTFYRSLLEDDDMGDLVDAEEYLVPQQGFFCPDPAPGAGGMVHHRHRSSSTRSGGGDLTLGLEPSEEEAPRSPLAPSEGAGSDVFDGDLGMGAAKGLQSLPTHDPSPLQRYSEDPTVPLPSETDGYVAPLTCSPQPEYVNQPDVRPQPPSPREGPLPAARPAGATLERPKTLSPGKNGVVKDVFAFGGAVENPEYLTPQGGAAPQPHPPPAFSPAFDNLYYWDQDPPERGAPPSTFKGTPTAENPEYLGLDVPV

Structure (SMILES) | viability [1] [%] | Her2 level [2] | viability [3] | viability [4] | viability [5] | differential viability (reversal) ([6]; H69AR cells + 2 uM doxorubicin) | viability [6, 9] [%] | viability [6, 10] [%] | inhibition [7] | inhibition [8]
CCCCc1ccc(NC(=O)N[C@H](C(=O)O)C(C)CC)cc1 (stereo not given in full) | 112 | 82% (inactive) | 112% (inactive) | 79.5% (inactive) | 99.7% (inactive) | 8.86% (inactive) | 90.8 | 99.7 | -5.92% (inactive) | -2.38% (inactive)
COc1ccc(C2C(=O)N(C3CCCCC3)CC(=O)N2Cc2ccco2)cc1 (stereo not given) | 110 | 91.5% (inactive) | 110% (inactive) | 95.9% (inactive) | 97.7% (inactive) | 18.2% (inactive) | 79.5 | 97.7 | -6.67% (inactive) | 1.45% (inactive)
CCOC(=O)C1CCN(C(=O)c2ccc(OC)cc2OC)CC1 | 102 | 112% (inactive) | 102% (inactive) | 110% (inactive) | 106% (inactive) | 5.9% (inactive) | 100 | 106 | -6.13% (inactive) | 6.13% (inactive)
COCCCNC(=O)C1CCCN(C(=O)Nc2ccc(OC)cc2)C1 (stereo not given) | 98 | 89% (inactive) | 98% (inactive) | 100% (inactive) | 90.4% (inactive) | 6.8% (inactive) | 83.6 | 90.4 | -7.03% (inactive) | 1.83% (inactive)
CCc1nnc2sc(-c3cc(-c4ccccc4)nc4ccccc34)nn12 | 71 | 65% (inactive) | 71% (inactive) | 75.5% (inactive) | 86.9% (inactive) | -0.185% (inactive) | 87.1 | 86.9 | -1.82% (inactive) | 1% (inactive)
COc1ccccc1Nc1ncnc2c1cnn2-c1cccc(C)c1 | 94.5 | 88.5% (inactive) | 94.5% (inactive) | 87.7% (inactive) | 95.4% (inactive) | 10.9% (inactive) | 84.5 | 95.4 | -5.33% (inactive) | -8.71% (inactive)
CCOC(=O)c1ccc(N2C(=O)C3CC=CCC3C2=O)cc1 (stereo not given) | 112 | 116% (inactive) | 112% (inactive) | 92.8% (inactive) | 99.3% (inactive) | 7.42% (inactive) | 91.9 | 99.3 | -6.4% (inactive) | -10.2% (inactive)
CCn1c(SCC(=O)Nc2nc(C)cs2)nnc1-c1ccco1 | 106 | 87.5% (inactive) | 106% (inactive) | 110% (inactive) | 92% (inactive) | 4.38% (inactive) | 87.7 | 92 | -3.33% (inactive) | -2% (inactive)
CCOC(=O)c1cnn(-c2cc(C)nc3c(-c4ccccc4)c(C)nn23)c1N | 120 | 89% (inactive) | 120% (inactive) | 84.2% (inactive) | 89.4% (inactive) | 15.7% (inactive) | 73.7 | 89.4 | -3.77% (inactive) | -5.56% (inactive)
N#CC1(c2ccccc2)CCC(=NO)CC1 (stereo not given) | 106 | 91.5% (inactive) | 106% (inactive) | 90.2% (inactive) | 98.1% (inactive) | 1.23% (inactive) | 96.8 | 98.1 | -3.7% (inactive) | -2.06% (inactive)
CN=C(Nc1cc(C)nn1-c1ccccc1)c1ccccc1 | 93 | 95.5% (inactive) | 93% (inactive) | 86.6% (inactive) | 93.6% (inactive) | -3.59% (inactive) | 97.2 | 93.6 | -2% (inactive) | -3.55% (inactive)
COc1ccc(-c2cc(C(=O)NCCc3ccccc3)no2)cc1OC | 102 | 85.5% (inactive) | 102% (inactive) | 92.3% (inactive) | 89.9% (inactive) | 3.29% (inactive) | 86.6 | 89.9 | -4.19% (inactive) | -12.7% (inactive)
Cn1nc(C(=O)NC2CCCCCC2)ccc1=O | 126 | 104% (inactive) | 126% (inactive) | 101% (inactive) | 111% (inactive) | 19.2% (inactive) | 92 | 111 | -2.6% (inactive) | -0.79% (inactive)
Cc1ccc2c(CNCc3ccco3)cc(=O)oc2c1 | 117 | 94.5% (inactive) | 117% (inactive) | 84.1% (inactive) | 93.5% (inactive) | 11.5% (inactive) | 81.9 | 93.5 | -1.07% (inactive) | -4.03% (inactive)
O=C(NCc1ccccn1)Nc1ccc2c(c1)OCO2 | 100 | 102% (inactive) | 100% (inactive) | 78.7% (inactive) | 92.4% (inactive) | 4.97% (inactive) | 87.4 | 92.4 | -2.37% (inactive) | -0.95% (inactive)
CCC(C)(C)n1nnnc1C(c1ccncc1)N1CCN(c2cccc(OC)c2)CC1 (stereo not given) | 77.5 | 82.5% (inactive) | 77.5% (inactive) | 91.9% (inactive) | 85.3% (inactive) | -0.525% (inactive) | 85.8 | 85.3 | -2.67% (inactive) | 4.26% (inactive)
